# Screening results from PubChem BioAssay.
# Fh CTSL1 inh – Fasciola hepatica cathepsin L1 inhibitors, primary screen, counter-screen for PFM18AAP inhibitor project, biochemical, QFRET, fluorogenic peptide substrate; recombinant F. hepatica cathepsin L1, Z-Leu-Arg-MCA fluorescence; inhibition, % at 5.96 µM; actives 0.49% (n = 300,000); AID 1906, 2009;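 active means inhibition above the mean of all tested compounds plus 3 SD, set per screening campaign, cut at about 17% in these data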
# UBC13 inh – UBC13 polyubiquitin chain formation inhibitors, primary screen, biochemical, TR-FRET, uHTS; Ubiquitin-conjugating enzyme E2 N (Homo sapiens), P61088; inhibition, % at 20 µM; actives 0.47% (n = 330,000); AID 485273, 2010; in the data active means inhibition above about 45%, passing the limit was not always enough
# Target sequence (P61088 whole entry, looked up): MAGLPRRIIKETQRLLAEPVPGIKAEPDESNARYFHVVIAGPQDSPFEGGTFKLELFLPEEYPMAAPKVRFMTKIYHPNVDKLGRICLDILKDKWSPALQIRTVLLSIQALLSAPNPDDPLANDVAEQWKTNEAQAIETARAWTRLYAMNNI
# PP1 counter – PP1-alpha phosphatase inhibitors, primary screen, counter-screen for PP5 inhibitor project, biochemical, fluorescence, OMFP substrate, single point | Serine/threonine-protein phosphatase PP1-alpha catalytic subunit (Homo sapiens), P62136 | purified PP1alpha | inhibition, % at 6.7 µM | actives 0.9% (n = 320,000) | AID 2235, 2010;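 active means inhibition above the mean inhibition of all tested compounds plus 3 SD, computed separately for each screening campaign, cut at about 15% in these data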
# UCH37 inh – inhibitors of human UCH37 deubiquitinase, primary screen, biochemical, Ub-AMC cleavage, fluorescence; Ubiquitin carboxyl-terminal hydrolase isozyme L5 (Homo sapiens), Q9Y5K5; inhibition, % (no concentration beside the values); purified proteasome/UCH37; actives 0.33% (n = 330,000); AID 588478, 2011;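 active means mean inhibition over replicate wells above about 20%, limit read from the data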
# Target sequence (Q9Y5K5 whole entry, looked up): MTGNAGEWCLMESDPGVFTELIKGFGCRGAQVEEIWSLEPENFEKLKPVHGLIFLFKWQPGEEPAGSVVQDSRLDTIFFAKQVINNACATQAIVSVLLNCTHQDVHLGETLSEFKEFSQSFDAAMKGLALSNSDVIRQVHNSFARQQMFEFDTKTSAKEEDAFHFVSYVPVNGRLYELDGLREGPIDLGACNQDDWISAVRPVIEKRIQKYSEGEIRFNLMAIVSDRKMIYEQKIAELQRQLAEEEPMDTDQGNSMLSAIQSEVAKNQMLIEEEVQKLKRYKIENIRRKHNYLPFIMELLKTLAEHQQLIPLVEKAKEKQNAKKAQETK
#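 assay system = human UCH37 enzyme supplied as purified proteasome complex | amount = proteasome at 0.15 nM in the dispensed enzyme solution | schedule = 30 min compound-proteasome preincubation then 25 min substrate reaction, room temperature | measured by = fluorescence, ex 355 nm, em 460 nm | benchmarks = no-proteasome wells (full inhibition) and compound-free wells (no inhibition)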
# PP5 inh – PP5 phosphatase inhibitors, primary screen, biochemical, fluorescence; AID 1987, 2009; inhibition, % at 6.7 µM; purified PP5c, OMFP substrate fluorescence; actives 0.18% (n = 320,000);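 active means inhibition above the campaign's mean inhibition across all tested compounds plus 3 SD, cut at about 9.5% in these data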
# PREPL inh – PREPL enzyme inhibitors, primary screen, biochemical, fluorescence polarization; actives 0.68% (n = 320,000); Prolyl endopeptidase-like (Homo sapiens), Q4J6C6; recombinant PREPL, fluorescence polarization activity-based probe; AID 2751, 2010; inhibition, % at 5.96 µM; in the data active means inhibition above about 43%
# PP1 confirm – PP1 phosphatase inhibitors, confirmation, biochemical, fluorescence, OMFP substrate, triplicate | inhibition, % at 6.7 µM | actives 52% (n = 1,900) | shares compounds with PP1 counter | purified PP1alpha;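 active means mean PP1 inhibition above a set limit taken from the earlier primary screen, cut at about 15% in these data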
# PP5 inh counter – PP5 phosphatase inhibition by PP1 hits, confirmation, counter-screen for PP1 inhibitor project, biochemical, fluorescence, triplicate. actives 4% (n = 1,900). inhibition, % at 6.7 µM. shares compounds with PP1 counter. purified PP5c, OMFP fluorescence;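 active means mean PP5 inhibition over triplicate wells above about 9.5% taken from the earlier PP1 screen, limit read from the data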
# Numbers stand for hits; i = inactive; nt = not tested or not shown. Hits are enriched below; roughly 2.3% of the tested compounds scored in any of these assays.
SMILES,Fh CTSL1 inh,UBC13 inh,PP1 counter,UCH37 inh,PP5 inh,PREPL inh,PP1 confirm,PP5 inh counter
O=C(N/N=C/c1ccc2c(c1)OCO2)c1ccc(NC(=O)c2ccc(F)cc2)cc1,i,i,19,nt,i,i,30,i
COc1ccc(S(=O)(=O)N2CCC(C(=O)NCc3cccc(OC)c3)CC2)cc1,i,i,i,i,i,i,nt,nt
N#Cc1c(-c2ccccc2)c(-c2ccccc2)nn(CC(=O)NNC(=O)Nc2ccc(Cl)c(Cl)c2)c1=O,i,i,23.1,i,i,i,i,i
CC(C)C[C@H](NC(=O)c1nc[nH]c1C(=O)NCCCCCNC(=O)OC(C)(C)C)C(=O)OC(C)(C)C,i,i,16.3,i,9.9,i,i,i
O=C(O)c1ccc(S(=O)(=O)N(CCc2ccccc2)Cc2ccc(Cl)cc2)cc1,i,i,22,i,i,i,i,i
CCN(CC)S(=O)(=O)c1ccc(C(=O)Nc2nnc(NC(=S)Nc3ccccc3)s2)cc1,i,i,42.7,i,i,i,28.9,i
CCOC(=O)c1cc(-c2ccccc2)sc1NC(=O)CN1C(=O)NC(CC)(c2ccccc2)C1=O (stereo not drawn),i,i,17.8,i,i,i,i,i
COc1cc(C=NNC(=O)Cn2nnc3ccccc32)cc(OC)c1OC,nt,nt,nt,i,nt,nt,nt,nt
O=C(NN=Cc1cc2c(cc1Cl)OCO2)c1ccc(Br)s1,nt,nt,nt,i,nt,nt,nt,nt
Nc1c(S(=O)(=O)c2ccccc2)c2nc3ccccc3nc2n1N=Cc1ccco1,nt,nt,nt,i,nt,nt,nt,nt
CCOC(=O)c1c(N=Cc2cccc([N+](=O)[O-])c2O)sc(C)c1C,nt,nt,nt,i,nt,nt,nt,nt
COc1ccc(/C=C2/SC(=S)N(Cc3ccccc3)C2=O)cc1O,nt,i,nt,i,nt,nt,nt,nt
CCCC(=O)NC(c1cccs1)c1cc([N+](=O)[O-])c2cccnc2c1O (stereo not drawn),i,nt,18,i,i,i,16,i
CC(C)C[C@H](NC(=O)c1[nH]cnc1C(=O)N[C@@H](C)c1ccccc1)C(=O)OCc1ccccc1,i,i,18.3,i,12.4,i,i,i
COc1ccc(-c2nnc(NC(=O)c3ccc(S(=O)(=O)N4COCC4(C)C)cc3)o2)cc1,i,i,30,i,i,i,29,i
Cn1c(O)c(C=NNC(=O)c2cc3ccccc3cc2O)c2ccccc21,nt,nt,nt,i,nt,nt,nt,nt
N#Cc1ccc(C23CC4(C2)[C@H](CN(P(=O)(c2ccccc2)c2ccccc2)[C@@H]4c2ccccc2)C3c2ccc(Cl)nc2)cc1 (stereo partly drawn),i,i,18,i,i,i,i,i
CC(Oc1ccc(F)cc1)C(=O)Nc1nc(-c2ccccn2)cs1 (stereo not drawn),i,i,21,i,i,i,32,i
CN(C)c1ccc(C=NNC(=O)c2cccc(N3CCCC3=O)c2)cc1,nt,nt,nt,i,nt,nt,nt,nt
O=C(C[n+]1cc(-c2ccc(Cl)cc2)n2c1CCC2)Nc1nc(-c2ccc(F)cc2)cs1,i,i,21,i,i,i,i,i
COCCN(CCOC)S(=O)(=O)c1ccc(C(=O)Nc2nnc(C3CC3)o2)cc1,i,i,i,i,i,i,nt,nt
COc1ccc(C(=O)c2c3ccc([N+](=O)[O-])cc3[n+]([O-])n2CCCC(N)=O)cc1,i,i,i,i,i,i,nt,nt
Cc1c(C=NNc2nc3ccccc3[nH]2)c2ccccc2n1C,nt,nt,nt,i,nt,nt,nt,nt
O=C(CCN1C(=O)/C(=C/C=C/c2ccccc2)SC1=S)Nc1cccnc1,i,i,19.9,i,i,i,i,i
CCn1c(SCC(=O)c2ccc3c(c2)Cc2ccccc2-3)nnc1-c1ccc(N)cc1,i,i,20.7,i,i,i,20.4,i
SMILES,Fh CTSL1 inh,UBC13 inh,PP1 counter,UCH37 inh,PP5 inh,PREPL inh,PP1 confirm,PP5 inh counter
c1ccc(-c2sc3ccccc3c2-c2ccc(OCCN3CCCCC3)cc2)cc1,nt,i,nt,i,nt,i,nt,nt
COc1ccc(/C=C2\SC(=O)N(CC(=O)NNC(=O)c3ccccc3O)C2=O)cc1,i,i,17.8,i,i,i,22.8,i
CCCOc1ccc(/C=N/Nc2cc(N3CCOCC3)ncn2)c(O)c1,i,i,27,nt,i,i,23,i
O=C(NN=Cc1ccc[nH]1)C1COc2ccccc2O1 (stereo not drawn),nt,nt,nt,i,nt,nt,nt,nt
COC(=O)C(C(=O)NCC1CCCO1)C1CCCCCC1 (stereo not drawn),i,i,i,i,i,i,nt,nt
O=C1C(Cl)=C(NCCCO)C(=O)c2ccccc21,i,i,i,i,i,i,nt,nt
CCCc1cc(=O)n2[nH]c(C)c(-c3ccccc3)c2n1,i,i,i,i,i,i,nt,nt
CCCCCCN1C(=O)C(O)=C(C(C)=O)C1c1ccc(Cl)cc1 (stereo not drawn),i,i,23,i,i,i,18,i
N#CCC(=O)NN=Cc1cn(Cc2ccc(Cl)c(Cl)c2)c2ccccc12,nt,nt,nt,i,nt,nt,nt,nt
COc1ccc(NC(=O)c2ccc(CNc3c(NC4CCCCC4)c(=O)c3=O)cc2)c(OC)c1,i,i,21.1,i,i,i,19.4,i
O=C(NN=Cc1ccc(OC(=O)c2ccccc2)cc1)c1ccc(CN2CCOCC2)cc1,nt,nt,nt,i,nt,nt,nt,nt
Cc1nc(SC2CC(=O)N(c3ccccc3)C2=O)n[nH]1 (stereo not drawn),i,i,21,i,i,i,i,i
CC(=O)Oc1cccc(C=c2sc3nc(-c4ccco4)nn3c2=O)c1,nt,nt,nt,i,nt,nt,nt,nt
O=C(NCc1ccco1)/C(=C\c1ccco1)NC(=O)c1ccc(Br)o1,i,i,i,i,i,i,nt,nt
COc1ccc(C=NNC(=O)c2cccc(C(F)(F)F)c2)cc1,nt,nt,nt,i,nt,nt,nt,nt
C=CCOC(=O)C1=C[C@@H](c2ccc(Br)cc2)C[C@@H](OCCCCO)O1,i,i,i,i,i,i,nt,nt
Cc1[nH]n2c(=O)c3c(nc2c1-c1ccc(Cl)cc1)CCC3,i,i,i,i,i,i,nt,nt
CSc1nc(C)cc(OCC(=O)NN=Cc2ccccc2O)n1,nt,nt,nt,i,nt,nt,nt,nt
